SENP1 FRET inh: human SENP1 catalytic domain inhibitors, primary screen, biochemical, FRET, uHTS. inhibition, % at 10 µM. Sentrin-specific protease 1 (Homo sapiens), Q9P0U3. hit rate 0.21% among 360,000. AID 624204, 2012. recombinant SENP1 catalytic domain, CyPet-SUMO1-YPet FRET cleavage;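 active means inhibition at least 30% at 10 µM, raw YFP signal under a set limit, fluorescence ratio 0.5 to 1.5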;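 further: 0% = enzyme with DMSO and 100% = no enzyme wells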
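Material – human SENP1 catalytic domain · Input – SENP1 enzyme, 20 pM final · Compound dosing – single concentration of 10 µM compound, 0.5% DMSO final · Timing – enzyme reaction for 50 min at room temperature, dark · Measured by – FRET fluorescence in CFP and YFP emission channels · Control set – no-enzyme wells low, DMSO-plus-enzyme wells high control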
H9c2 protect: cardioprotection against H2O2-induced cell death, primary screen, uHTS, H9c2 cells, ATPLite luminescence. H9c2 cardiomyocytes, H2O2 injury protection, 2 h. protection from H2O2 cell death, % at 20 µM. hit rate 0.63% among 360,000. AID 588492, 2011;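 active means compounds giving at least 50% protection of heart cells from peroxide-induced death in the single-dose screen, raw or plate-pattern-corrected value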;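 further: 0% = DMSO wells with peroxide and 100% = DMSO wells without peroxide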
Granule exo inh: LAMP-1 surface exposure blockers, TALL-104 cells – cell-based, flow cytometry, MLPCN library, primary screen. hit rate 0.66% among 360,000. AID 651702, 2012. inhibition, % at 10 µM. TALL-104 LAMP-1 surface exposure; cells stimulated with thapsigargin and PMA;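 active means inhibition above about 55%, limit read from the data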
Myeloid diff MLP: induction of myeloid progenitor differentiation, primary screen, cell-based, flow cytometry, MLPCN library | ER-HoxA9 myeloid progenitors, lysozyme-GFP differentiation | AID 624256, 2012 | calls only at 10 µM | hit rate 1% among 360,000;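 active means normalized GFP-positive differentiation at or above the plate's own cutoff, the solvent-only control mean plus 3 SD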;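 further: cells exposed to compound for four days before flow analysis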
DSG3 Ab inh: inhibitors of pemphigus antibody binding to DSG3, primary screen, biochemical, bead-based, flow cytometry, scFv-GFP | hit rate 0.48% among 310,000 | Desmoglein-3 (Homo sapiens), P32926 | AID 588358, 2011 | binding (percent of control), % at 10 µM | DSG3-coupled beads, scFv-anti-DSG3-GFP binding; stronger effect = lower value;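 active means binding more than 3 SD below its plate's average and above zero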
HNF4A DNA FP: change in binding of human HNF4A to DNA, primary screen, biochemical, fluorescence polarization, FITC-DNA; Hepatocyte nuclear factor 4-alpha (Homo sapiens), P41235; 1 h; activity change, % at 10 µM; hit rate 0.3% among 360,000; AID 1224865, 2016; in the data active means activity change above about 30%, passing the limit was not always enough
Target sequence (P41235 whole entry, looked up): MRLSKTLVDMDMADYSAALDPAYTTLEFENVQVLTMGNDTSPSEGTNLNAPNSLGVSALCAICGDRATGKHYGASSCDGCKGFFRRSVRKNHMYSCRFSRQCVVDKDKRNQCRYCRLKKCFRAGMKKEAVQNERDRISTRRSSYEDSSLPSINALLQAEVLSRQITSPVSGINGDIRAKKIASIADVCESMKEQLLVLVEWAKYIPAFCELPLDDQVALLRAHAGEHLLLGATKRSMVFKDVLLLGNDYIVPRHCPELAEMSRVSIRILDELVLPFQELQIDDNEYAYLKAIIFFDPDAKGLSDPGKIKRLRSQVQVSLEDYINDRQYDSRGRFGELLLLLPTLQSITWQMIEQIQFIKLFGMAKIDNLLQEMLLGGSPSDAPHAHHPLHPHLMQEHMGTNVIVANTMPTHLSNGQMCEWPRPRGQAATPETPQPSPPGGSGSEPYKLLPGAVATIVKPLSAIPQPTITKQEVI
* hit, by the source's call. A selection: hits, their analogues and other compounds. The true share with any hit is near 3%.

Screening Cc1ccc(N(C(=O)c2csnn2)C(C(=O)NC2CCCC2)c2ccccn2)c(C)c1 (centres undefined) returned SENP1 FRET inh 3.0, H9c2 protect 6.5, Granule exo inh 3.6, Myeloid diff MLP inactive, DSG3 Ab inh 110.7 and HNF4A DNA FP 1.5.
Screening O=C(CCc1ccccc1)NN1C(=O)C2C3C=CC(O3)C2C1=O (centres undefined) returned SENP1 FRET inh 3.1, H9c2 protect 20.6, Granule exo inh 0.8, Myeloid diff MLP inactive, DSG3 Ab inh 98.7 and HNF4A DNA FP 0.4.
`O=C1c2cccc3cc([N+](=O)[O-])cc(c23)C(=O)N1c1nncs1` gave SENP1 FRET inh 6.4, H9c2 protect -1.4, Granule exo inh 1.9, Myeloid diff MLP inactive, DSG3 Ab inh 113.8 and HNF4A DNA FP 4.5.
Cc1csc(NC(=O)C2CC(=O)N(c3ccc(C)c(C)c3)C2)n1 (centres undefined) was read as SENP1 FRET inh 1.2, H9c2 protect -4.0, Granule exo inh -10.3, Myeloid diff MLP inactive, DSG3 Ab inh 83.6 and HNF4A DNA FP -1.8.
O=C(CN1C(=O)COc2ccc(S(=O)(=O)N3CCOCC3)cc21)NCc1ccccn1 was read as SENP1 FRET inh 1.3, H9c2 protect 2.0, Granule exo inh -2.0, Myeloid diff MLP inactive, DSG3 Ab inh 99.4 and HNF4A DNA FP 2.1.
For COc1cccc(C(NC(C)=O)c2nc(-c3ccc(F)c(Cl)c3)cs2)c1 (centres undefined) the results were SENP1 FRET inh 2.8, H9c2 protect -3.6, Granule exo inh 10.5, Myeloid diff MLP inactive and HNF4A DNA FP -1.2.
Screening Cc1ccc(S(=O)(=O)N2[C@H](CC(=O)OCc3ccccc3)OC[C@@H]2C)cc1 returned SENP1 FRET inh 0.4, Granule exo inh -11.7, Myeloid diff MLP inactive and HNF4A DNA FP -2.5.
`CCCCCSc1nc2c(c(=O)[nH]c(=O)n2C)n1C` gave SENP1 FRET inh 1.3, H9c2 protect -4.3, Granule exo inh 0.6, Myeloid diff MLP active, DSG3 Ab inh 106.3 and HNF4A DNA FP -4.3.
For CCc1nnc(NS(=O)(=O)c2ccc(NCc3cc(Cl)ccc3O)cc2)s1 the results were SENP1 FRET inh -0.2, H9c2 protect -0.2, Granule exo inh 7.7, Myeloid diff MLP inactive, DSG3 Ab inh 101.6 and HNF4A DNA FP -1.2.
Screening CCn1c(C)nc2cc(C(=O)N/N=C/c3ccc(O)c(O)c3O)ccc21 returned SENP1 FRET inh -6.9, H9c2 protect 7.5, Granule exo inh -1.8, Myeloid diff MLP inactive, DSG3 Ab inh 2.7* and HNF4A DNA FP -1.0.
For CCN(CC)c1ccc2c(Cl)c(Br)c(=O)oc2c1 the results were SENP1 FRET inh -24.4, H9c2 protect -12.1, Granule exo inh 0.6, Myeloid diff MLP active and HNF4A DNA FP -89.2.
Cc1ccc(SCCCCN2CCOCC2)cc1 was read as SENP1 FRET inh 3.5, H9c2 protect 6.5, Granule exo inh -0.1, Myeloid diff MLP inactive, DSG3 Ab inh 50.2* and HNF4A DNA FP 5.3.
Screening CCCCn1c(N)c(N(CCOC)C(=O)c2nn(CC)c(=O)c3ccccc23)c(=O)[nH]c1=O returned SENP1 FRET inh -59.8, H9c2 protect 2.5, Granule exo inh 1.5, Myeloid diff MLP inactive, DSG3 Ab inh 114.0 and HNF4A DNA FP -2.2.
For COc1ccccc1NC(=O)c1ccc(-n2ccnc2)c([N+](=O)[O-])c1 the results were SENP1 FRET inh -1.6, H9c2 protect -1.0, Granule exo inh -10.7, Myeloid diff MLP inactive, DSG3 Ab inh 65.9* and HNF4A DNA FP -1.6.
`COc1ccc(-c2cc(C(F)(F)F)c3c(N)c(C(=O)NCCSC)sc3n2)cc1` gave SENP1 FRET inh -26.4, H9c2 protect 8.1, Granule exo inh -7.2, Myeloid diff MLP inactive, DSG3 Ab inh 96.2 and HNF4A DNA FP 7.2.
